# Legend:
# [1] = target: T1, ATP-binding cassette sub-family C member 2 (Homo sapiens, UniProt Q92887); assay: Induction of MRP2-mediated E2-17betaG transport in human MRP2 expressing HEK293 cells at 12 uM during 5 mins; format: ADME, cell-based; details: hek293, 5 min
# Method in brief: (§1)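 Inside-out membrane vesicles from HEK293 cells transduced with MRP2 baculovirus (sodium butyrate 5 mM added at 24 h, harvested day 3). 7.5 μg vesicles in TS buffer (pH 7.4) with 4 mM ATP, 10 mM MgCl2, 20 μM [3H]E2-17βG, 5 min at 37°C. Rapid filtration and scintillation counting; AMP values subtracted. Nominal 10 and 100 μM antagonist, actual levels measured by LC-MS/MS. Untreated set at 100%. Three independent experiments.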
# [2] = target: T2, ATP-binding cassette sub-family C member 4 (Homo sapiens, UniProt O15439); assay: Inhibition of MRP4-mediated E2-17betaG transport in human MRP4 expressing HEK293 cells in presence of 0.1 to 1 uM E2-17betaG
# T2 sequence (O15439 whole entry): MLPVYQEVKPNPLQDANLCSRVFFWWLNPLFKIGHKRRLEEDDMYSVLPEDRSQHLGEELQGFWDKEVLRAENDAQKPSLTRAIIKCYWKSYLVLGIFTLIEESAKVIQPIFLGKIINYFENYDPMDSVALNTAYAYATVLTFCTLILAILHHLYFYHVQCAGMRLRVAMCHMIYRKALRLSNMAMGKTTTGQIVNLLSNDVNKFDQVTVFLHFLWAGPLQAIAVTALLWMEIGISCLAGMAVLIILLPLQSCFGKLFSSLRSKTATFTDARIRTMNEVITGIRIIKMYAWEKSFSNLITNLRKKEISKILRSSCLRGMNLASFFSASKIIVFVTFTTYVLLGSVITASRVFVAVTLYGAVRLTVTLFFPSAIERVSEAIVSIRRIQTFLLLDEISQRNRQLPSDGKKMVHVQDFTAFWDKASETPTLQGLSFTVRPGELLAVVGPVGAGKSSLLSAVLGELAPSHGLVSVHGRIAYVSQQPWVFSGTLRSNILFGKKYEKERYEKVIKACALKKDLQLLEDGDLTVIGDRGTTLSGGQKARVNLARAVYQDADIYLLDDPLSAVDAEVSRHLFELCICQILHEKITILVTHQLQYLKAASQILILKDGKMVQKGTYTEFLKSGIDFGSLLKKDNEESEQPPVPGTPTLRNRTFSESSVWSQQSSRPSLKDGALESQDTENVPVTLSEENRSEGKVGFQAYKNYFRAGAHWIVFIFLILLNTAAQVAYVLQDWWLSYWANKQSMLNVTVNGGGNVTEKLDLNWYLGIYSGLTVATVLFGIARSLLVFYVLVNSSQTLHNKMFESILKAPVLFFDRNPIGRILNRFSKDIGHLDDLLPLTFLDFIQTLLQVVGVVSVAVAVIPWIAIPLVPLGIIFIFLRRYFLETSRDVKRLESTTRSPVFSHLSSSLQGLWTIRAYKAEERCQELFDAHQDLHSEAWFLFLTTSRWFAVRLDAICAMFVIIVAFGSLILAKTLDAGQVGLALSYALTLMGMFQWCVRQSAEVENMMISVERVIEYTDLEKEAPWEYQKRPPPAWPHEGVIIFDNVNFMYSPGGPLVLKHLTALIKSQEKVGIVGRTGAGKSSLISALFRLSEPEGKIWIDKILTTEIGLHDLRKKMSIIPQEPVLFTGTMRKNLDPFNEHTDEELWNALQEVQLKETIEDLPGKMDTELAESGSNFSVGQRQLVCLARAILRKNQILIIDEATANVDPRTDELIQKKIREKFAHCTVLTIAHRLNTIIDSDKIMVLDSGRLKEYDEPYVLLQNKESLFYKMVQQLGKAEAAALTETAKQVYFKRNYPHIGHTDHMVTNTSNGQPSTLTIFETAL
# MRP1 (ABCC1) = MRP1 (ABCC1) (Homo sapiens, UniProt P33527); assay: (§2) Inhibition of MRP1-mediated E2-17betaG transport in human MRP1 expressing HEK293 cells at 12 uM during 5 mins; format: ADME, cell-based; details: probe E2-17betaG
# Sequence of MRP1 (ABCC1) (P33527 whole entry): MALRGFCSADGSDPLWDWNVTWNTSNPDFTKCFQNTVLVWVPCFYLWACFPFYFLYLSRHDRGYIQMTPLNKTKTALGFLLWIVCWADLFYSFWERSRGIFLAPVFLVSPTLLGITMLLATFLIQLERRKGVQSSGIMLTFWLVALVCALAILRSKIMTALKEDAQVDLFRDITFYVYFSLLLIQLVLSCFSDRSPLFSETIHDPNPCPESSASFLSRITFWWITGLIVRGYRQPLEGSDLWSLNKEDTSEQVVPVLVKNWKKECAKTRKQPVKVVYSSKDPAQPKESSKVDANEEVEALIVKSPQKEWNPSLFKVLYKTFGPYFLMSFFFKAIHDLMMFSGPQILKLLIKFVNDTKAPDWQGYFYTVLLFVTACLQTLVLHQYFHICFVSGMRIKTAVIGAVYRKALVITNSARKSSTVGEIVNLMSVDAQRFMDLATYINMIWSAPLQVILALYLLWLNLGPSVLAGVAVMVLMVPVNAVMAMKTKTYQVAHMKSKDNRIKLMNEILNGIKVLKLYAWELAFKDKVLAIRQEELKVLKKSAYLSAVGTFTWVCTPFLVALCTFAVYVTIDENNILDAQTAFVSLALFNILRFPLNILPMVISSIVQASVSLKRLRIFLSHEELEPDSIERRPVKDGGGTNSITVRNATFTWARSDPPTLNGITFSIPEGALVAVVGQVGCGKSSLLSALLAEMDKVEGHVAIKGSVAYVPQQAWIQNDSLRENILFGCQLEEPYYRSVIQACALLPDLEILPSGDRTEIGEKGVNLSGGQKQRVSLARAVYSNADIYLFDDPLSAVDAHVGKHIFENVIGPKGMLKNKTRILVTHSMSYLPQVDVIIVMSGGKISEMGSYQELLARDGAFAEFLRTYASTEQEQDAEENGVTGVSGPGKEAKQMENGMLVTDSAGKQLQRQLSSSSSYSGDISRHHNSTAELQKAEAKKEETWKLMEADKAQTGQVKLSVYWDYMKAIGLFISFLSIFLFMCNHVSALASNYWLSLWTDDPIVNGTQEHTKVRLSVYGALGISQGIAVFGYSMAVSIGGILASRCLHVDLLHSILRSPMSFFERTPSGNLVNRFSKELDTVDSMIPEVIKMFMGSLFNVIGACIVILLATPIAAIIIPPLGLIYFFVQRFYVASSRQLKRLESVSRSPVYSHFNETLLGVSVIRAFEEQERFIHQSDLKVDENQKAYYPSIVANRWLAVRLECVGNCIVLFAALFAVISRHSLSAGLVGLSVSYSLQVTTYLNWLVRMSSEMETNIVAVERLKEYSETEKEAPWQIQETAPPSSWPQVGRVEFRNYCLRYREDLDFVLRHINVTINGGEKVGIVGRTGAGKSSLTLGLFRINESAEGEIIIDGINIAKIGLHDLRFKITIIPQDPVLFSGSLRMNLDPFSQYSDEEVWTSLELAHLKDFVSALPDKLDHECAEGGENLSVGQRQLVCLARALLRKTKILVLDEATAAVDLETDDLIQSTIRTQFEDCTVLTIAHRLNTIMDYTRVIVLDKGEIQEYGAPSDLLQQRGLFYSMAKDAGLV
# Method in brief: (§3)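 Inside-out membrane vesicles from MRP1-baculovirus-transduced HEK293 cells. 7.5 μg vesicles in TS buffer, 4 mM ATP, 10 mM MgCl2, 0.16 μM [3H]E2-17βG, 5 min at 37°C. Stopped on ice, then rapid filtration and scintillation counting. ATP minus AMP uptake taken as net. Nominal 10 or 100 μM antagonist, actual levels by LC-MS/MS. Expressed as % of untreated. Three independent experiments.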
# [3] = target: T3, Multidrug resistance-associated protein 1 (Homo sapiens, UniProt P33527); assay: Inhibition of MRP1-mediated E2-17betaG transport in human MRP1 expressing HEK293 cells in presence of 0.16 to 5 uM E2-17betaG
# T3 sequence (P33527 whole entry): as above
# [4] = Retention time of the compound by LC-MS/MS method; format: physicochemical
# Method in brief: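 Reaction mix without radiolabel, AMP condition, with 7.5 μg eYFP vesicles. Supernatant after 16,000–20,000g spin diluted in 50% acetonitrile/0.1% TFA. Gradient of 0.1% TFA water/acetonitrile, 50→90% B over 5 min. Electrospray triple quadrupole. Duplicates, at least three experiments.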
# MRP4 (ABCC4) [5] = target: T4, MRP4 (ABCC4) (Homo sapiens, UniProt O15439); assay: (§4) Inhibition of MRP4-mediated E2-17betaG transport in human MRP4 expressing HEK293 cells at 12 uM during 5 mins; format: ADME, cell-based; details: probe E2-17betaG
# T4 sequence (O15439 whole entry): T2 sequence (O15439 whole entry)
# Method in brief: (§5)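 MRP4-expressing HEK293 inside-out vesicles (baculovirus transduction). 7.5 μg protein with 4 mM ATP, 10 mM MgCl2 in TS buffer and 0.12 μM [3H]E2-17βG, 5 min at 37°C. Filter-bound radioactivity counted; AMP control subtracted for ATP-dependent uptake. Nominal 10/100 μM antagonist, actual concentrations by LC-MS/MS. Percent of untreated, three independent experiments.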
# [6] = target: ATP-binding cassette sub-family C member 3 (Homo sapiens, UniProt O15438); assay: Inhibition of MRP3-mediated E2-17betaG transport in human MRP3 expressing HEK293 cells in presence of 15 uM E2-17betaG; format: ADME, cell-based
# Sequence of ATP-binding cassette sub-family C member 3 (O15438 whole entry): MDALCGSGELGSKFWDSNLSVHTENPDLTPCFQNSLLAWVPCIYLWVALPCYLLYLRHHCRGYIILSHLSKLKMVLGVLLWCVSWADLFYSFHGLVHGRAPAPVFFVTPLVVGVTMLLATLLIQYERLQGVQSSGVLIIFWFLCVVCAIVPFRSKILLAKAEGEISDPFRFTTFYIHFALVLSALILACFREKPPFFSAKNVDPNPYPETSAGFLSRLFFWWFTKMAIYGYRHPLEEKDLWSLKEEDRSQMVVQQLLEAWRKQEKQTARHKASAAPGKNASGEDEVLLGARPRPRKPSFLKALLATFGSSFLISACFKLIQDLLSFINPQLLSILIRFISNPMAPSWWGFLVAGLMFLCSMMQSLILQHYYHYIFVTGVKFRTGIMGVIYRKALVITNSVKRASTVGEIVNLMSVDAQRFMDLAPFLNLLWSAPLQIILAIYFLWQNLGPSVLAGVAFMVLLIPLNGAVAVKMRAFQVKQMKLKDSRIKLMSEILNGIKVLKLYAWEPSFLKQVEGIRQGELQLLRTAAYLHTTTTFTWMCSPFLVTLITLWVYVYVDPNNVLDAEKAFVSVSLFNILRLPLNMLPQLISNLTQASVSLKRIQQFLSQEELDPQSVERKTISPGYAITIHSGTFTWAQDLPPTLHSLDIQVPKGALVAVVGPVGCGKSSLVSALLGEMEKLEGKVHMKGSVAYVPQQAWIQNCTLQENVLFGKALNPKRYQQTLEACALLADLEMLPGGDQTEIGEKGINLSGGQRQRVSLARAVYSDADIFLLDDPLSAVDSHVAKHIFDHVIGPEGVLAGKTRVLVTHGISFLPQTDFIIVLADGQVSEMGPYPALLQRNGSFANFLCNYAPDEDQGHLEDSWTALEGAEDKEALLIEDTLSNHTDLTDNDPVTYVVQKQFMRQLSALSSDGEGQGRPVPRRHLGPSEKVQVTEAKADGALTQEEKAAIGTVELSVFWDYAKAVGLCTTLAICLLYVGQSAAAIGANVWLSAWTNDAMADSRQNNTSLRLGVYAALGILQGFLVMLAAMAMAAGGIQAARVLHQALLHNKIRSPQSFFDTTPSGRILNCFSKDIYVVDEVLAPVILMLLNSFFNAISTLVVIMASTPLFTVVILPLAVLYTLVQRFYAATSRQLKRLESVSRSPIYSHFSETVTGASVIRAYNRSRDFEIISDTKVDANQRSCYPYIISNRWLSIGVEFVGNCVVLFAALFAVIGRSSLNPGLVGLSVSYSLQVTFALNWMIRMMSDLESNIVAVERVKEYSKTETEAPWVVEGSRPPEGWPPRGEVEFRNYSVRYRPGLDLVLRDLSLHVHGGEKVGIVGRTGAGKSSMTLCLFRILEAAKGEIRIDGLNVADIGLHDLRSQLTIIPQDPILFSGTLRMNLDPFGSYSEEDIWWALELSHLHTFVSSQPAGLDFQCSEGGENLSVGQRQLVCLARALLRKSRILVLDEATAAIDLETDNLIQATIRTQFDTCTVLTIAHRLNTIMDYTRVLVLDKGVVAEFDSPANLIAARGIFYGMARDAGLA
# Method in brief: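 Vesicles from MRP3-transduced HEK293 cells. 7.5 μg in TS buffer with 4 mM ATP and 10 mM MgCl2, substrate [3H]E2-17βG at 15 μM, with antagonists at high concentrations. Incubated at 37°C, filtered and counted. ATP-dependent uptake calculated by AMP subtraction.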
# [7] = target: T2, ATP-binding cassette sub-family C member 4; assay: Noncompetitive inhibition of MRP4-mediated E2-17betaG transport in human MRP4 expressing HEK293 cells by Dixon plot; format: ADME, cell-based
# [8] = target: T2, ATP-binding cassette sub-family C member 4; assay: Inhibition of MRP4-mediated E2-17betaG transport in human MRP4 expressing HEK293 cells at 7 uM during 5 mins; format: ADME, cell-based; details: hek293, 5 min
# Method in brief: (§6)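 Inside-out membrane vesicles from HEK293 cells transduced with MRP baculovirus (5 mM butyrate at 24 h, harvested day 3). Reaction: 7.5 µg vesicles in TS buffer pH 7.4 with 4 mM ATP, 10 mM MgCl2 and [3H]E2-17βG, 37°C for 5 min. E2-17βG was 0.16 µM (MRP1), 20 µM (MRP2) or 0.12 µM (MRP4). Uptake was read by rapid filtration and scintillation counting. ATP-dependent uptake was taken as ATP minus AMP values, with drug-free uptake set at 100%. Nominal 10 or 100 µM antagonist; actual concentration measured by LC-MS/MS. Three independent experiments.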
# [9] = target: T3, Multidrug resistance-associated protein 1; assay: Inhibition of MRP1-mediated E2-17betaG transport in human MRP1 expressing HEK293 cells at 7 uM during 5 mins; format: ADME, cell-based; details: hek293, 5 min; method in brief: as §6
# [10] = target: T1, ATP-binding cassette sub-family C member 2; assay: Induction of MRP2-mediated E2-17betaG transport in human MRP2 expressing HEK293 cells at 7 uM during 5 mins; format: ADME, cell-based; details: hek293, 5 min; method in brief: as §6
# [11] = target: T2, ATP-binding cassette sub-family C member 4; assay: Inhibition of MRP4-mediated E2-17betaG transport in human MRP4 expressing HEK293 cells at 1 to 3 uM during 5 mins; format: ADME, cell-based; details: hek293, 5 min; method in brief: as §5
# [12] = target: T1, ATP-binding cassette sub-family C member 2; assay: Induction of MRP2-mediated E2-17betaG transport in human MRP2 expressing HEK293 cells at 1 to 3 uM during 5 mins; format: ADME, cell-based; details: hek293, 5 min; method in brief: as §1
# [13] = target: T3, Multidrug resistance-associated protein 1; assay: Inhibition of MRP1-mediated E2-17betaG transport in human MRP1 expressing HEK293 cells at 1 to 3 uM during 5 mins; format: ADME, cell-based; details: hek293, 5 min; method in brief: as §3
# Rattus norvegicus = assay: Attenuation of CP55940-induced hypotension in iv dosed rat; format: functional
# Method in brief: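 Male normotensive anaesthetized Wistar rats; antagonist given i.v. at several doses (n=2 per dose) 10 min before CP55,940 0.1 mg/kg i.v. Hypotension develops within 1 min; lowest blood pressure taken as the hypotensive effect. ED50 is the dose inhibiting the CP55,940 hypotensive effect by 50%, calculated from the linear part of the percentage dose-response curve.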
# [14] = target: T1, ATP-binding cassette sub-family C member 2; assay: Induction of MRP2-mediated E2-17betaG transport in human MRP2 expressing HEK293 cells at 0.7 to 1.3 uM during 5 mins; format: ADME, cell-based; details: hek293, 5 min; method in brief: as §1
# [15] = Cmax in male human subjects; format: ADME, organism-based; details: in vivo
# [16] = target: T1, ATP-binding cassette sub-family C member 2; assay: Induction of MRP2-mediated E2-17betaG transport in human MRP2 expressing HEK293 cells at 4 uM during 5 mins; format: ADME, cell-based; details: hek293, 5 min; method in brief: as §1
# MRP4 (ABCC4) [17] = target: T4, MRP4 (ABCC4); assay: Inhibition of MRP4-mediated E2-17betaG transport in human MRP4 expressing HEK293 cells at 4 uM during 5 mins; format: ADME, cell-based; details: probe E2-17betaG; method in brief: as §5
# [18] = target: T3, Multidrug resistance-associated protein 1; assay: as §2; format: ADME, cell-based; details: hek293, 5 min, 12 µM; method in brief: as §3
# [19] = target: T2, ATP-binding cassette sub-family C member 4; assay: as §4; format: ADME, cell-based; details: hek293, 5 min, 12 µM; method in brief: as §5
# [20] = target: T1, ATP-binding cassette sub-family C member 2; assay: Induction of MRP2-mediated E2-17betaG transport in human MRP2 expressing HEK293 cells at 33 uM during 5 mins; format: ADME, cell-based; details: hek293, 5 min; method in brief: as §6
# [21] = target: T3, Multidrug resistance-associated protein 1; assay: Inhibition of MRP1-mediated E2-17betaG transport in human MRP1 expressing HEK293 cells at 33 uM during 5 min; format: ADME, cell-based; details: hek293, 5 min; method in brief: as §6
# [22] = target: T2, ATP-binding cassette sub-family C member 4; assay: Inhibition of MRP4-mediated E2-17betaG transport in human MRP4 expressing HEK293 cells at 33 uM during 5 mins; format: ADME, cell-based; details: hek293, 5 min; method in brief: as §6
# T1 sequence (Q92887 whole entry): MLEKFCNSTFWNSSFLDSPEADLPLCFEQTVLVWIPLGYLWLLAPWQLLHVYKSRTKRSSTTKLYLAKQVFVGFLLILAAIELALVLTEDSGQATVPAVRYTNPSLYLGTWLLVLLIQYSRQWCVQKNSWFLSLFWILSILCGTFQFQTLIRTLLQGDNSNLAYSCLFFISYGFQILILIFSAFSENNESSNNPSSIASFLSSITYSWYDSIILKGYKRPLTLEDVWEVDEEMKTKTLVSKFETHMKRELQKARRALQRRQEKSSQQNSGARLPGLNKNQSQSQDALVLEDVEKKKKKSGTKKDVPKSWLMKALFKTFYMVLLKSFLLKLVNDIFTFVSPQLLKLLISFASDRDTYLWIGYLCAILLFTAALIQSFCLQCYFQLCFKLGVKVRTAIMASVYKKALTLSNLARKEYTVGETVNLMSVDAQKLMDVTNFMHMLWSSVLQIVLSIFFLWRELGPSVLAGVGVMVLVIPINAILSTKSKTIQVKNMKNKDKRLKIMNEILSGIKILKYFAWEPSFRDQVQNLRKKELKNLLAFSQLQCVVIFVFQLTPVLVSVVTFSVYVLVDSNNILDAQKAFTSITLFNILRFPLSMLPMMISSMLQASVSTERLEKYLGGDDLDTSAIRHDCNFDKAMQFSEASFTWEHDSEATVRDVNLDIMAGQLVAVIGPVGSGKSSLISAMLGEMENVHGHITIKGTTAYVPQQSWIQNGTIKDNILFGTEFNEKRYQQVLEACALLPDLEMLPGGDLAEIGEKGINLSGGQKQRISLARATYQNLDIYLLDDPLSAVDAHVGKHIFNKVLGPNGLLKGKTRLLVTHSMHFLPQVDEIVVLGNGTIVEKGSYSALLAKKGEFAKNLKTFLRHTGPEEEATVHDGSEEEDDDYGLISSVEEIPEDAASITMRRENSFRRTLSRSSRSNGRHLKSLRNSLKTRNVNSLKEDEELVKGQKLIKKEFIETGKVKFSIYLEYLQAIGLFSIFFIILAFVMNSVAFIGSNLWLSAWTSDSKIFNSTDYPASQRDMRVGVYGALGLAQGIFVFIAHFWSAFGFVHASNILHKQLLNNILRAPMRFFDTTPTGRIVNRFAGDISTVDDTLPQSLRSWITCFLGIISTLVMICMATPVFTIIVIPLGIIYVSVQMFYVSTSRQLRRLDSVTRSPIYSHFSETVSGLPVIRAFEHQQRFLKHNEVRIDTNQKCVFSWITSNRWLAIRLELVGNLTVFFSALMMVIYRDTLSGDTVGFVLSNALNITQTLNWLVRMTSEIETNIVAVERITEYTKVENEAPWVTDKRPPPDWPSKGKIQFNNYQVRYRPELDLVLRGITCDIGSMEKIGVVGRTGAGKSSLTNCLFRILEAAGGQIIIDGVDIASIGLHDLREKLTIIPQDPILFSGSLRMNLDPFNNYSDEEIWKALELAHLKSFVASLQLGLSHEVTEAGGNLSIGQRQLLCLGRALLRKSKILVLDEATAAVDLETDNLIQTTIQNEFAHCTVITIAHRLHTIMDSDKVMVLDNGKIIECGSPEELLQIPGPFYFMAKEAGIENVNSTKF
Structure (SMILES),inhibition (INH) [2],Retention_time [4] [min],inhibition (INH) [6],inhibition (INH) [11],Activity [12],inhibition (INH) [13],ED50 (Rattus norvegicus) [mg/kg],Activity [14] [%],also measured
CCN(C)S(=O)(=O)NC(=NC)N1CC(c2ccccc2)C(c2ccc(Cl)cc2)=N1 (configuration not stated),Active,3.8,Active,,,,,,"Activity [1]: 543%; inhibition at 5 min, 12 µM (MRP1 (ABCC1)): -34%; inhibition (INH) [3]: Active; inhibition at 5 min, 12 µM (MRP4 (ABCC4) [5]): -72%; Ki [7]: 7 µM"
C/N=C(\NS(=O)(=O)N(C)C(C)C)N1CC(c2ccccc2)C(c2ccc(Cl)cc2)=N1 (configuration not stated),,4.2,,,,,,,inhibition (INH) [8]: Active; inhibition (INH) [9]: Active; Activity [10]: 543%
CN=C(NS(=O)(=O)N1CCS(=O)(=O)CC1)N1CC(c2ccccc2)C(c2ccc(Cl)cc2)=N1 (configuration not stated),,2.6,,Not Active,Not Active,Not Active,,,
CN/C(=N\S(=O)(=O)N1CCCCCC1)N1CC(c2ccccc2)C(c2ccc(Cl)cc2)=N1 (configuration not stated),Active,4.8,Active,Not Active,349%,Not Active,0.1,256,"inhibition (INH) ([7]; human, hek293): Active"
Cc1c(C(=O)NN2CCCCC2)nn(-c2ccc(Cl)cc2Cl)c1-c1ccc(Cl)cc1 [RIMONABANT],Active,3.2,Active,,,,,,"Cmax [15]: 400 nM; Activity [16]: 513%; inhibition at 5 min, 4 µM (MRP4 (ABCC4) [17]): -58%; Ki [7]: 4 µM"
CN=C(NS(=O)(=O)N1CCCC1)N1CC(c2ccccc2)C(c2ccc(Cl)cc2)=N1 (configuration not stated),,3.5,,,,,0.7,,Activity [1]: 543%; inhibition (INH) [18]: Active; inhibition (INH) [19]: Active
CCN(CC)S(=O)(=O)NC(=NC)N1CC(c2ccccc2)C(c2ccc(Cl)cc2)=N1 (configuration not stated),,4.2,,,,,0.2,,inhibition (INH) [8]: Active; inhibition (INH) [9]: Not Active; Activity [10]: 543%
CNC(=NS(=O)(=O)N1CCCCCCC1)N1CC(c2ccccc2)C(c2ccc(Cl)cc2)=N1 (configuration not stated),,5.4,,Not Active,349%,Not Active,,256,
C/N=C(\NS(=O)(=O)N1CCSCC1)N1CC(c2ccccc2)C(c2ccc(Cl)cc2)=N1 (configuration not stated),,4,,Not Active,349%,Not Active,,256,
C/N=C(\NS(=O)(=O)N(C)C)N1CC(c2ccccc2)C(c2ccc(Cl)cc2)=N1 (configuration not stated),,3.2,,,,,> 0.3,,Activity [20]: 543%; inhibition (INH) [21]: Active; inhibition (INH) [22]: Active

# Reference: ChEMBL document CHEMBL3526013, “Cannabinoid type 1 receptor antagonists modulate transport activity of multidrug resistance-associated proteins MRP1, MRP2, MRP3, and MRP4” (Drug Metab Dispos, 2011)
